Laboratory results from ChEMBL document CHEMBL2203265, “Discovery of tetrahydropyridopyrimidine phosphodiesterase 10A inhibitors for the treatment of schizophrenia” (Bioorg Med Chem Lett, 2012).
In brackets after ≈: the same amount, converted by molar mass. Values belong to the molecule of their own block, whether it stands above or below them. Activity calls are given as the source filed them. No cut-off for these calls is given here.

How the values were obtained:
[1] = Solubility of the compound at pH 7; type: physicochemical; conditions: buffer
[2] = target: cAMP and cAMP-inhibited cGMP 3',5'-cyclic phosphodiesterase 10A (Homo sapiens, UniProt Q9Y233); assay: Inhibition of PDE10A
Sequence of cAMP and cAMP-inhibited cGMP 3',5'-cyclic phosphodiesterase 10A (Q9Y233 whole entry): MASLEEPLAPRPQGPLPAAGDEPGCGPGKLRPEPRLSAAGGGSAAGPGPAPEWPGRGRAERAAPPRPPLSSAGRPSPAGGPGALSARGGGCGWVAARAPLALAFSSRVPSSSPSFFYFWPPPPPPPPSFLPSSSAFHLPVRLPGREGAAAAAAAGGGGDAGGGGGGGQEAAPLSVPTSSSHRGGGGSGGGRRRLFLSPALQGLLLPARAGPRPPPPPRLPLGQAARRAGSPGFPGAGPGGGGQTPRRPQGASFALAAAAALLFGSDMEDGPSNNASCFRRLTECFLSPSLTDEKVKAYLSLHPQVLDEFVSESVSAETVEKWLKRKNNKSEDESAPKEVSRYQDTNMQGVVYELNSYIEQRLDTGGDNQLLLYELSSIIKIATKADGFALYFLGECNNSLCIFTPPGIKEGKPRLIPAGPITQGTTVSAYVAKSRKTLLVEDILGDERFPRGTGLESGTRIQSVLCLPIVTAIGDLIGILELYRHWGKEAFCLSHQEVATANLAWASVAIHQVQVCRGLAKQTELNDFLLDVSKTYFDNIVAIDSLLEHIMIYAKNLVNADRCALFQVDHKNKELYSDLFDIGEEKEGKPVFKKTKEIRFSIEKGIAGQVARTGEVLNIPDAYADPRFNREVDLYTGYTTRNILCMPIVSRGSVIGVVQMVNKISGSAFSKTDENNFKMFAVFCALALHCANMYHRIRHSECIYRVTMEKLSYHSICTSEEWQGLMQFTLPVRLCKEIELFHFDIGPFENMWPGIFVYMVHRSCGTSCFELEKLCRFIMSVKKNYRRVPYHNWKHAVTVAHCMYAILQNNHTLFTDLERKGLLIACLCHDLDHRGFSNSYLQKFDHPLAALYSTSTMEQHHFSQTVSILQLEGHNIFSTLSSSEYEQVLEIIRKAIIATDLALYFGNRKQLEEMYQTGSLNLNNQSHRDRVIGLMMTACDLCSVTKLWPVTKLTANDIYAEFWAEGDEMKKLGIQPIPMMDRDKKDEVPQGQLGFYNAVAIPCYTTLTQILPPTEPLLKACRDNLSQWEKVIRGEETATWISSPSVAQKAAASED

Rattus norvegicus [3] = assay: Toxicity in rat assessed as decrease in total body fat up to 10 mg/kg, po administered for 7 days relative to vehicle-treated control; type: organism-based; set-up: dose 10 mg/kg, route oral; conditions: in vivo, 168 h
Procedure, shortened: (§1)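 Rats are dosed orally for 7 days, with olanzapine at 4 mg/kg as the comparator. Weight gain, body fat, and lean body mass are measured against vehicle, n = 12/group.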

Homo sapiens [4] = species: Homo sapiens; assay: Selectivity ratio of Ki for human PDE3A to Ki for human PDE10A
Salmonella typhimurium = assay: Mutagenicity against Salmonella typhimurium up to 5000 ug/plate by Ames test; type: toxicity, organism-based; conditions: salmonella enterica subsp. enterica serovar typhimurium
[5] = target: T1, Nuclear receptor subfamily 1 group I member 2 (Homo sapiens, UniProt O75469); assay: Activation of PXR
T1 sequence (O75469 whole entry): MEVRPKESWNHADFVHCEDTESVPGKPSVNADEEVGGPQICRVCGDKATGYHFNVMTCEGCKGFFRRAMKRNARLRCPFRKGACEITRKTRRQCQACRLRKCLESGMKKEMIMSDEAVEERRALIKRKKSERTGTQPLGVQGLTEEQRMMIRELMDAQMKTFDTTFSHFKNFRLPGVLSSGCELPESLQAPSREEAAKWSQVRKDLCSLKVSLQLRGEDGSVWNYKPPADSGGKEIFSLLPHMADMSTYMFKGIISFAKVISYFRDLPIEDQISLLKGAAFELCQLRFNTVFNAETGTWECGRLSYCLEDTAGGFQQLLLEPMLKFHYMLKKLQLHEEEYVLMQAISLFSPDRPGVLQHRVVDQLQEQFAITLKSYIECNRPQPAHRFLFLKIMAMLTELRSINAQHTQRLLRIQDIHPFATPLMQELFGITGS

[6] = Time-dependent inhibition of cytochrome P450; type: ADME
Rattus norvegicus [7] = assay: Toxicity in rat assessed as increase in prolactin level up to 50 mg/kg, po; type: organism-based; set-up: dose 50 mg/kg, route oral; conditions: in vivo
Procedure, shortened: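 Circulating prolactin is measured in rats after oral administration, with haloperidol at 1.5 mg/kg as the control.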

Rattus norvegicus [8] = assay: Toxicity in rat assessed as decrease in weight gain up to 10 mg/kg, po administered for 7 days relative to vehicle-treated control; type: organism-based; set-up: dose 10 mg/kg, route oral; conditions: in vivo, 168 h; procedure, shortened: as §1
Homo sapiens [9] = species: Homo sapiens; assay: Selectivity ratio of Ki for human PDE11A to Ki for human PDE10A
Rattus norvegicus [10] = assay: Inhibition of PDE10A in rat assessed as increase in striatal cGMP level at 30 mg/kg, po after 2 hrs relative to vehicle-treated control; type: functional; set-up: scale not given: the % may be the effect or the level left
Procedure, shortened: (§2)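 Rats given the compound orally. Striatal cGMP is measured 2 h after dosing and expressed relative to vehicle-injected controls.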

Homo sapiens [11] = species: Homo sapiens; assay: Selectivity ratio of Ki for human PDE2A to Ki for human PDE10A
[12] = Reversible inhibition of cytochrome P450; type: ADME
Rattus norvegicus [13] = species: Rattus norvegicus; assay: Antipsychotic activity in rat by conditioned avoidance response assay; type: functional, organism-based
Homo sapiens [14] = species: Homo sapiens; assay: Selectivity ratio of Ki for human PDE5A to Ki for human PDE10A
Homo sapiens [15] = species: Homo sapiens; assay: Selectivity ratio of Ki for human PDE1A to Ki for human PDE10A
Homo sapiens [16] = species: Homo sapiens; assay: Selectivity ratio of Ki for human PDE9A to Ki for human PDE10A
Rattus norvegicus [17] = assay: Antipsychotic activity in rat assessed as increase in cognitive function at 1 mg/kg, po by NOR assay; type: functional, organism-based; set-up: dose 1 mg/kg
Rattus norvegicus [18] = assay: Toxicity in rat assessed as decrease in lean body mass up to 10 mg/kg, po administered for 7 days relative to vehicle-treated control; type: organism-based; set-up: dose 10 mg/kg, route oral; conditions: in vivo, 168 h; procedure, shortened: as §1
Rattus norvegicus [19] = assay: Antipsychotic activity in rat assessed as inhibition of MK801-induced hyperlocomotion at 3 mg/kg, po; type: functional, organism-based; set-up: dose 3 mg/kg
Procedure, shortened: (§3)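 Oral dosing in rats challenged with the psychostimulant MK-801. Locomotor activity is scored against vehicle-only animals and against animals given MK-801 alone.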

[20] = Clearance in rat; type: ADME, organism-based; conditions: in vivo
Homo sapiens [21] = species: Homo sapiens; assay: Selectivity ratio of Ki for human PDE4A to Ki for human PDE10A
Homo sapiens [22] = species: Homo sapiens; assay: Selectivity ratio of Ki for human PDE6A to Ki for human PDE10A
Canis familiaris = assay: Cardiotoxicity in dog assessed as QTc prolongation at 13,29 and 42 mg/kg, iv administered sequentially at 30 mins periods; type: toxicity, organism-based, Canis lupus familiaris; set-up: dose 42 mg/kg, route intravenous; conditions: in vivo, 0.5 h
[23] = Clearance in dog; type: ADME, organism-based, Canis lupus familiaris; conditions: in vivo
Rattus norvegicus [24] = assay: Toxicity in rat assessed as induction of catalepsy up to 50 mg/kg, po; type: organism-based; set-up: dose 50 mg/kg, route oral; conditions: in vivo
Procedure, shortened: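 Catalepsy in rats is scored by fore-limb retraction (paw test) after oral administration, with haloperidol at 1.5 mg/kg as the control.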

Homo sapiens [25] = species: Homo sapiens; assay: Selectivity ratio of Ki for human PDE8A to Ki for human PDE10A
Rattus norvegicus [26] = assay: Inhibition of PDE10A in po dosed rat assessed as increase in striatal cGMP level after 2 hrs relative to vehicle-treated control; type: functional, organism-based; procedure, shortened: as §2
Homo sapiens [27] = species: Homo sapiens; assay: Selectivity ratio of Ki for human PDE7A to Ki for human PDE10A
[28] = Plasma concentration in rat at 3 mg/kg, po at 2 hrs; type: ADME, organism-based; set-up: dose 3 mg/kg, route oral
Procedure, shortened: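 Plasma drug concentration is sampled 2 h after oral dosing in the rat hyperlocomotion study.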

[29] = Clearance in monkey; type: ADME, organism-based, Macaca mulatta; conditions: rhesus monkey, in vivo
Rattus norvegicus [30] = assay: Antipsychotic activity in po dosed rat assessed as inhibition of MK801-induced hyperlocomotion; type: functional, organism-based; procedure, shortened: as §3
[31] = Plasma clearance in rat; type: ADME, organism-based
Rattus norvegicus [32] = assay: Toxicity in rat assessed as decrease in lean body mass at 4 mg/kg, po administered for 7 days relative to vehicle-treated control; type: organism-based; set-up: dose 4 mg/kg, route oral; conditions: in vivo, 168 h
Procedure, shortened: (§4)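 Rats given chronic dosing over 7 days. Body weight gain, total body fat and lean body mass recorded at the end of treatment and compared with a vehicle-treated group for statistical significance; n = 12 per group.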

Rattus norvegicus [33] = assay: Toxicity in rat assessed as decrease in weight gain at 4 mg/kg, po administered for 7 days relative to vehicle-treated control; type: organism-based; set-up: dose 4 mg/kg, route oral; conditions: in vivo, 168 h; procedure, shortened: as §4
Rattus norvegicus [34] = assay: Toxicity in rat assessed as decrease in total body fat at 4 mg/kg, po administered for 7 days relative to vehicle-treated control; type: organism-based; set-up: dose 4 mg/kg, route oral; conditions: in vivo, 168 h; procedure, shortened: as §4

solubility [1]: > 75 µM | Ki [2]: 0.864 µM
SMILES: CN(CCc1ccccn1)c1nc(-c2ccccn2)nc2c1CN(C(=O)Nc1ccccc1)CC2

Ki [2]: 0.008 µM
SMILES: Cc1ccc(-c2nc3c(c(OC(C)C)n2)CN(C(=O)Nc2cnccc2C)CC3)cn1

solubility [1]: > 75 µM | Ki [2]: 0.093 µM
SMILES: COc1nc(-c2cccnc2)nc2c1CN(C(=O)Nc1ccccc1)CC2

solubility [1]: > 75 µM | Ki [2]: 0.186 µM
SMILES: CN(CCc1ccccn1)c1nc(-c2ccncc2)nc2c1CN(C(=O)OC(C)(C)C)CC2

solubility [1]: > 75 µM | Ki [2]: 0.843 µM
SMILES: CN(CCc1ccccn1)c1nc(-c2ccncc2)nc2c1CN(S(C)(=O)=O)CC2

Ki [2]: 0.512 µM
SMILES: CN(C)c1nc2c(c(N(C)CCc3ccccn3)n1)CN(C(=O)Nc1ccccc1)CC2

solubility [1]: 20 µM (≈ 9.3 µg/mL) | Ratio Ki (Homo sapiens [4]): > 1000 | Activity [5]: Not Active | inhibition (INH) [6]: Not Active | Ratio Ki (Homo sapiens [9]): 300 | Ratio Ki (Homo sapiens [11]): > 1000 | inhibition (INH) [12]: Not Active | Ratio Ki (Homo sapiens [14]): 116 | Ratio Ki (Homo sapiens [15]): > 1000 | Ratio Ki (Homo sapiens [16]): > 1000 | clearance [20]: 6 mL/min/kg | Ratio Ki (Homo sapiens [21]): > 1000 | Ratio Ki (Homo sapiens [22]): 44 | clearance [23]: 3.8 mL/min/kg | Ratio Ki (Homo sapiens [25]): > 1000 | Ratio Ki (Homo sapiens [27]): > 1000 | concentration at 2 h [28]: 730 nM | clearance [29]: 7.7 mL/min/kg
SMILES: COCCOc1nc(-c2ccc(Cl)nc2)nc2c1CN(C(=O)c1ncn3ccccc13)CC2 [THPP-1]
Activity (Rattus norvegicus [3]): Non-toxic | Activity (Salmonella typhimurium): Non-toxic | Activity (Rattus norvegicus [7]): Non-toxic | Activity (Rattus norvegicus [8]): Non-toxic | Activity (Rattus norvegicus [10]): >150% | Activity (Rattus norvegicus [13]): Dose-dependent effect | Activity (Rattus norvegicus [17]): Active | Activity (Rattus norvegicus [18]): Non-toxic | Activity (Rattus norvegicus [19]): Active | Activity (Canis familiaris): Non-toxic | Activity (Rattus norvegicus [24]): Non-toxic | inhibition (Rattus norvegicus [26]): Dose-dependent effect | inhibition (Rattus norvegicus [30]): Dose-dependent effect

solubility [1]: > 75 µM | Ki [2]: 0.117 µM
SMILES: CN(CCc1ccccn1)c1nc(-c2ccncc2)nc2c1CN(C(=O)Nc1ccncc1)CC2

Ki [2]: 4.34 µM
SMILES: Cc1nc2c(c(N(C)CCc3ccccn3)n1)CN(C(=O)Nc1ccccc1)CC2

Ki [2]: 0.003 µM
SMILES: Cc1ccncc1NC(=O)N1CCc2nc(-c3ccc(F)nc3)nc(OC(C)C)c2C1

Ki [2]: 0.063 µM
SMILES: Cc1ccncc1NC(=O)N1CCc2nc(-c3ccc(O)nc3)nc(OC(C)C)c2C1

solubility [1]: > 75 µM | Ki [2]: 0.122 µM
SMILES: COc1ccc(NC(=O)N2CCc3nc(-c4ccncc4)nc(N(C)CCc4ccccn4)c3C2)cc1

Ki [2]: 0.0006 µM
SMILES: Cc1ccncc1NC(=O)N1CCc2nc(-c3ccc(Cl)nc3)nc(OC(C)C)c2C1

solubility [1]: > 75 µM | Ki [2]: 0.156 µM
SMILES: CN(CCc1ccccn1)c1nc(-c2ccncc2)nc2c1CN(C(=O)Nc1cccc(F)c1)CC2

solubility [1]: > 75 µM | clearance [31]: > 100 mL/min/kg
SMILES: CCc1cccc(NC(=O)N2CCc3nc(-c4cccnc4)nc(OC4CCN(C)CC4)c3C2)c1

solubility [1]: > 75 µM | Ki [2]: 0.135 µM
SMILES: COCCOc1nc(-c2ccncc2)nc2c1CN(C(=O)Nc1ccccc1)CC2

SMILES: Cc1cc2c(s1)Nc1ccccc1N=C2N1CCN(C)CC1 [OLANZAPINE]
Activity (Rattus norvegicus [32]): Toxic | Activity (Rattus norvegicus [33]): Toxic | Activity (Rattus norvegicus [34]): Toxic
